Laboratory results reported in ChEMBL document CHEMBL2029270, “Irreversible inhibition of epidermal growth factor receptor activity by 3-aminopropanamides” (J Med Chem, 2012).
The source made the active and inactive calls. No cut-off for these calls is given here.

What was measured:
NCI-H1975 [1] = assay: Antiproliferative activity against gefitinib-resistant human NCI-H1975 cells expressing EGFR T790M mutant after 3 days by MTT assay; format: functional, cell-based; details: NCI-H1975, 72 h
[2] = target: T1, Epidermal growth factor receptor (Homo sapiens, UniProt P00533); assay: Inhibition of human recombinant EGFR using Ulight-CAGAGAIETDKEYYTVKD as substrate after 15 mins by time-resolved fluorimetric analysis
NCI-H1975 [3] = assay: Ratio of gefitinib IC50 to compound IC50 for human NCI-H1975 cells; format: functional
[4] = target: T1, Epidermal growth factor receptor; details: A549, at 1 µM
[5] = target: T1, Epidermal growth factor receptor; details: A549, at 1 µM; remark: listed apart in the source
[6] = target: T2, Receptor tyrosine-protein kinase erbB-2 (Homo sapiens, UniProt P04626); assay: Inhibition of ErbB2 by time-resolved fluorometry
A549 [7] = assay: Drug uptake in human A549 cells at 1 uM after 1 hr by LC-MS analysis; format: ADME, cell-based; details: a549, 1 h
Procedure, shortened: (§1)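 A549 cells plated 24 h, then exposed 1 h at 37 °C to 1 μM compound (0.1% DMSO final), assayed immediately or 8 h after three washes with fresh medium. Ethanol extraction at 4 °C, extract dried, redissolved, quantified by LC−MS against 50 nM–5 μM calibration (LOQ 50 nM, LOD 20 nM).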

A549 [8] = assay: Drug uptake in human A549 cells at 1 uM incubated for 1 hr measured 8 hrs post-wash out by LC-MS analysis; format: ADME, cell-based; details: a549, 1 h; procedure, shortened: as §1
[9] = Chemical stability of the compound in 0.01 M PBS buffer assessed as compound remaining at 1 uM after 24 hrs at pH 7.4; format: physicochemical; details: read-out: Stability
Procedure, shortened: (§2)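 Buffer stability at pH 7.4 or pH 9.0, compound at 1 μM, 37 °C for 24 h; percentage of parent left measured by LC−UV and LC−ESI-MS, mean ± SD, n = 3.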

[10] = Chemical stability of the compound in 0.01 M borate buffer assessed as compound remaining at 1 uM after 24 hrs at pH 9; format: physicochemical; details: read-out: Stability; procedure, shortened: as §2
[11] = Metabolic stability in rat plasma assessed as compound remaining at 1 uM after 24 hrs; format: ADME, cell-free; details: read-out: Stability
Procedure, shortened: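 Incubation of compound (1 μM) in 80% (v/v) rat plasma at 37 °C for 24 h; parent remaining determined by LC−UV and LC−ESI-MS, mean ± SD, n = 3.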

[12] = Chemical stability of the compound assessed as compound remaining at 1 uM after 1 hr at pH 7.4 in the presence of DTT; format: physicochemical; details: buffer, read-out: Stability
Procedure, shortened: (§3)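 Test compound (1 μM) in PBS pH 7.4 with freshly prepared thiol (DTT, GSH, NAC or cysteamine, 2 mM), incubated 1 h at 37 °C; parent remaining quantified by LC−UV and LC−ESI-MS, mean ± SD, n = 3.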

[13] = Chemical stability of the compound assessed as compound remaining at 1 uM after 1 hr at pH 7.4 in the presence of GSH; format: physicochemical; details: buffer, read-out: Stability; procedure, shortened: as §3
[14] = Chemical stability of the compound assessed as compound remaining at 1 uM after 1 hr at pH 7.4 in the presence of NAC; format: physicochemical; details: buffer, read-out: Stability; procedure, shortened: as §3
[15] = Chemical stability of the compound assessed as compound remaining at 1 uM after 1 hr at pH 7.4 in the presence of cysteamine; format: physicochemical; details: buffer, read-out: Stability; procedure, shortened: as §3
[16] = Drug degradation of the compound assessed as thiol-conjugate formation at 1 uM up to 24 hrs at pH 7.4 in the presence of GSH; format: physicochemical; details: buffer, pH 7.4, 24 h
Procedure, shortened: (§4)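 Conjugate formation checked by HPLC−UV and HPLC−ESI-MS after adding freshly prepared thiol (2 mM; cysteamine, NAC, DTT or reduced GSH) to PBS pH 7.4 holding compound at 1 μM, 37 °C; sampled up to 24 h.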

[17] = Drug degradation of the compound assessed as thiol-conjugate formation at 1 uM up to 24 hrs at pH 7.4 in the presence of NAC; format: physicochemical; details: buffer, pH 7.4, 24 h; procedure, shortened: as §4
[18] = Drug degradation of the compound assessed as thiol-conjugate formation at 1 uM up to 24 hrs at pH 7.4 in the presence of cysteamine; format: physicochemical; details: buffer, pH 7.4, 24 h; procedure, shortened: as §4
[19] = target: T2, Receptor tyrosine-protein kinase erbB-2; assay: Inhibition of ErbB2 up to 10 uM by time-resolved fluorometry
[20] = Drug degradation of the compound assessed as thiol-conjugate formation at 1 uM up to 24 hrs at pH 7.4 in the presence of DTT; format: physicochemical; details: buffer, pH 7.4, 24 h; procedure, shortened: as §4
A549 [21] = assay: Prodrug conversion in human A549 cell lysate assessed as N-(4-(3-bromophenylamino)quinazolin-6-yl)acrylamide level at 10 uM after 1 hr by HPLC-HRMS analysis; format: ADME, cell-based; details: a549, 1 h
Procedure, shortened: (§5)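 A549 cells grown 2 days, lysed by freeze/thaw; lysate pre-spiked with 2 mM cysteine, compound added from fresh DMSO stock to 10 μM final, 37 °C. Aliquots at 0, 1 and 4 h quenched with double volume acetonitrile, centrifuged, analysed by LC−HRMS in positive ion mode.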

A549 [22] = assay: Drug metabolism in human A549 cell lysate assessed as N-(4-(3-bromophenylamino)quinazolin-6-yl)acrylamide-cysteine adduct level at 10 uM after 1 hr by HPLC-HRMS analysis; format: ADME, cell-based; details: a549, 1 h; procedure, shortened: as §5
[23] = system: Epidermal growth factor receptor (Homo sapiens), P00533 [T790M]; assay: (§6) Inhibition of EGFR T790M mutant autophosphorylation in human NCI-H1975 cells after 1 hr by Western blot analysis; format: cell-based
[24] = target: Epidermal growth factor receptor (Homo sapiens, UniProt P00533, T790M); assay: as §6; format: cell-based
Epidermal growth factor receptor (Homo sapiens, UniProt P00533, T790M), sequence (P00533 whole entry T790M): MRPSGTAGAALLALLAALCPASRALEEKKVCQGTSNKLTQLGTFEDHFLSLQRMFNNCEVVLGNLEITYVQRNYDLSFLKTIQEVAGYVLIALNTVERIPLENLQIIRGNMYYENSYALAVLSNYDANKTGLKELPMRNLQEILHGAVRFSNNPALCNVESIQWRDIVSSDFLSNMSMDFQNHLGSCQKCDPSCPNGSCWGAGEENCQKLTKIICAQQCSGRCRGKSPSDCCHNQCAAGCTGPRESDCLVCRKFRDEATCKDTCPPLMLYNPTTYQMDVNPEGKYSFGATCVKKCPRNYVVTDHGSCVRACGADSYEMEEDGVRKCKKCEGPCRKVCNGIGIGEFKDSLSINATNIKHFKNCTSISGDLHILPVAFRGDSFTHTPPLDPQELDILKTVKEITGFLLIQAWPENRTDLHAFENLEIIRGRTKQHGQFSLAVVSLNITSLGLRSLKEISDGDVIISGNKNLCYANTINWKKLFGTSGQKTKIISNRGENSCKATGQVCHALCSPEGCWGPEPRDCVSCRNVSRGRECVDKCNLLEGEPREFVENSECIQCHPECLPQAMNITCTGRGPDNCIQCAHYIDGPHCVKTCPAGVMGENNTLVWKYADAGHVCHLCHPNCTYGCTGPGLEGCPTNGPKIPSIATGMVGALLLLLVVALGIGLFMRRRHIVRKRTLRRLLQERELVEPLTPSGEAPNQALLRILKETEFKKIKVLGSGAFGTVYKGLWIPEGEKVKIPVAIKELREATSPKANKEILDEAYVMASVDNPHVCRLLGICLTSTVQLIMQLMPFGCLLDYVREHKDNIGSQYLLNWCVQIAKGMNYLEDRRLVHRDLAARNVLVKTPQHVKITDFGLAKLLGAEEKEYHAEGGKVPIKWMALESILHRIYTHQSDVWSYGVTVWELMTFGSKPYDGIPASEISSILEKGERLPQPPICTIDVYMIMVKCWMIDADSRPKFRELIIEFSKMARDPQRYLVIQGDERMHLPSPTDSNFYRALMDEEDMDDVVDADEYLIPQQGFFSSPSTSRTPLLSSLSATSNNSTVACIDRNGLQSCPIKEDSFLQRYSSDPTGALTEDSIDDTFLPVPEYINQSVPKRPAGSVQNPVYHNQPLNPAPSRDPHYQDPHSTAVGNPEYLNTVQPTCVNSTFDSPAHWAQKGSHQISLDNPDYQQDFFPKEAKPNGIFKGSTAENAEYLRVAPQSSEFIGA

T1 sequence (P00533 whole entry): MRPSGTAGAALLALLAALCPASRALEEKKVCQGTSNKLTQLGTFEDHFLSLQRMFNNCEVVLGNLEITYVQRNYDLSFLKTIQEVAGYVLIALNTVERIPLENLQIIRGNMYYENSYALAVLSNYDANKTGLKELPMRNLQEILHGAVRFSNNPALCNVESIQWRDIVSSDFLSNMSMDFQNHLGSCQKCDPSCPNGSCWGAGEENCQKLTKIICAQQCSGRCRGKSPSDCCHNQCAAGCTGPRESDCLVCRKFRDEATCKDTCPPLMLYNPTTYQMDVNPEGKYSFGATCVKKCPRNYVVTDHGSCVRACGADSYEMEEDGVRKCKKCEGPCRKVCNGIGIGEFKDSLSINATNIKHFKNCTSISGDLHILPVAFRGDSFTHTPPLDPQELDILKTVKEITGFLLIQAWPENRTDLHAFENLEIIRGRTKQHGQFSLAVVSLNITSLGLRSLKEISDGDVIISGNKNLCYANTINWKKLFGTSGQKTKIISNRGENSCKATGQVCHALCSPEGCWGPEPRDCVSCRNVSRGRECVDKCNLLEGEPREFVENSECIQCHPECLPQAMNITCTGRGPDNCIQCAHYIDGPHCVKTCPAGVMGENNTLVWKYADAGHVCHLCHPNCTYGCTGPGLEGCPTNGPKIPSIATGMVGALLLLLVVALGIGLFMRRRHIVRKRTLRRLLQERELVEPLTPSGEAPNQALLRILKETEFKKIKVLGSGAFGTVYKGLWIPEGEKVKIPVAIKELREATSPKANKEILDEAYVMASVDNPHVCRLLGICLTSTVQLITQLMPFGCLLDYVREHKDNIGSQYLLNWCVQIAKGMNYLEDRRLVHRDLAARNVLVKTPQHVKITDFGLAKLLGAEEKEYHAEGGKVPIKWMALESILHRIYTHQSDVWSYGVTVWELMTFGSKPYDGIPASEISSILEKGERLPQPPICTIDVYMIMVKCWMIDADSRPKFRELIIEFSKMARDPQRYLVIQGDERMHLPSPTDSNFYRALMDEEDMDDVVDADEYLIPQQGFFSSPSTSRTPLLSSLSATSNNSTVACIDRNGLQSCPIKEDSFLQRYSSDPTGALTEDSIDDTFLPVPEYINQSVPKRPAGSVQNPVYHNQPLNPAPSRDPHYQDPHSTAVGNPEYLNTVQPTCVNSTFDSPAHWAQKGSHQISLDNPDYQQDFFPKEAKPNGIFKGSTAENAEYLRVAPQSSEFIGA
T2 sequence (P04626 whole entry): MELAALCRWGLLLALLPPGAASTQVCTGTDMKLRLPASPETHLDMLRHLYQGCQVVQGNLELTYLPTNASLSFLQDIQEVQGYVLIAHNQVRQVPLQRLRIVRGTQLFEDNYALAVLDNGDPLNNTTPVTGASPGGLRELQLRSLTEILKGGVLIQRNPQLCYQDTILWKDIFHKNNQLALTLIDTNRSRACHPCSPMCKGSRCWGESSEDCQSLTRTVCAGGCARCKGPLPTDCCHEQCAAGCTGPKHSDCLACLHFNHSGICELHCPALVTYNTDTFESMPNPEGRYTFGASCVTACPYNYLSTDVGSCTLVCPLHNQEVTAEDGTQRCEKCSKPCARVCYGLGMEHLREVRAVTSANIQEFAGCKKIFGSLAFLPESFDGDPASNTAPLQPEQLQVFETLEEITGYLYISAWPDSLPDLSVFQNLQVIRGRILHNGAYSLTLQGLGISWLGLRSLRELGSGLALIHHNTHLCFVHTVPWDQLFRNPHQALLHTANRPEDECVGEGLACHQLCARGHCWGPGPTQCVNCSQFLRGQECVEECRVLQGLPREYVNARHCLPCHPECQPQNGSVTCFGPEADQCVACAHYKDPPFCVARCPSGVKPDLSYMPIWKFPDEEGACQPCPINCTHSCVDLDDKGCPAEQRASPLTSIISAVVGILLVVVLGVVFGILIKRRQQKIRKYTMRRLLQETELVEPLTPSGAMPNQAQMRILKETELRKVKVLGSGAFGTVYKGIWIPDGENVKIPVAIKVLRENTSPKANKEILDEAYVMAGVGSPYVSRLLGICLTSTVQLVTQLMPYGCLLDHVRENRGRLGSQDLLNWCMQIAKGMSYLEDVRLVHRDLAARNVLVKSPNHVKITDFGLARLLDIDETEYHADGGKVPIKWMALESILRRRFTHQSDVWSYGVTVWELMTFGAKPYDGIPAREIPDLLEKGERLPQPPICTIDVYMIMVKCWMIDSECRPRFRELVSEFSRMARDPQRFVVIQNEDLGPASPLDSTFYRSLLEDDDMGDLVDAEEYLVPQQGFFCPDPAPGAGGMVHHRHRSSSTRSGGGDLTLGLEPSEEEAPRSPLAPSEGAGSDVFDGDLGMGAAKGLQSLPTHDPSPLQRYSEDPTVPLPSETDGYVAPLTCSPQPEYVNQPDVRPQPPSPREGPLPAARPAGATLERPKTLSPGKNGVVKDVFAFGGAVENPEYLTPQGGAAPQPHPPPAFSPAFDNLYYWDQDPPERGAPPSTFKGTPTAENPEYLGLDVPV
Epidermal growth factor receptor (Homo sapiens), P00533 [T790M], sequence (P00533 whole entry T790M): as the sequence (P00533 whole entry T790M) above

| Compound | IC50 (NCI-H1975 [1]) [nM] | IC50 [2] [nM] | inhibition [4] [%] | inhibition [5] [%] | further results |
| --- | --- | --- | --- | --- | --- |
| CCOc1cc2ncnc(Nc3ccc(F)c(Cl)c3)c2cc1NC(=O)CCN1CCOCC1 | 2110 | 0.29 | 97 | 97 | Ratio IC50 (NCI-H1975 [3]): 3 |
| C=CC(=O)Nc1cc2c(Nc3ccc(F)c(Cl)c3)ncnc2cc1OCC | 1620 | 0.18 | 99 | 96 |  |
| CCOc1cc2ncc(C#N)c(Nc3ccc(F)c(Cl)c3)c2cc1NC(=O)CCN1CCOCC1 | 3930 | 2.02 | 48 | 86 |  |
| C=CC(=O)Nc1cc2c(Nc3ccc(F)c(Cl)c3)c(C#N)cnc2cc1OCC | 3570 | 1.46 | 33 | 92 |  |
| CCOc1cc2ncc(C#N)c(Nc3ccc(OCc4ccccn4)c(Cl)c3)c2cc1NC(=O)CCN(C)C | 2030 | 12.5 | 59 | 61 | IC50 [6]: 970 nM |
| Nc1ccc2ncnc(Nc3cccc(Br)c3)c2c1 |  |  |  |  | Drug uptake (A549 [7]): 0.105 nmol/mg; Drug uptake (A549 [8]): Not Active |
| O=C(CCN1CCOCC1)Nc1ccc2ncnc(Nc3cccc(Br)c3)c2c1 | > 20000 | 0.51 | 91 | 98 |  |
| O=C(CCN1CCCCC1)Nc1ccc2ncnc(Nc3cccc(Br)c3)c2c1 | 6670 | 0.27 | 93 | 95 |  |
| CCOc1cc2ncc(C#N)c(Nc3ccc(OCc4ccccn4)c(Cl)c3)c2cc1NC(=O)CCN1CCOCC1 | 2760 | 37.5 | 39 | 48 |  |
| C=CC(=O)Nc1ccc2ncnc(Nc3cccc(Br)c3)c2c1 |  |  |  |  | remaining at 24 h, 1 µM [9]: 102%; remaining at 24 h, 1 µM [10]: 105%; remaining at 24 h, 1 µM [11]: 21.8%; remaining at 1 h, 1 µM [12]: 100%; remaining at 1 h, 1 µM [13]: 63.8%; remaining at 1 h, 1 µM [14]: 85.6%; remaining at 1 h, 1 µM [15]: 20.1%; Drug degradation [16]: Active; Drug degradation [17]: Active; Drug degradation [18]: Active; Drug uptake (A549 [7]): Not Active; Drug uptake (A549 [8]): Not Active |
| CN(C)CCC(=O)N(C)c1ccc2ncnc(Nc3cccc(Br)c3)c2c1 | 13600 | 17.4 | 10 | 47 |  |
| CN(C)CCC(=O)Nc1ccc2ncnc(Nc3cccc(Br)c3)c2c1 |  |  |  |  | remaining at 24 h, 1 µM [9]: 97.5%; remaining at 24 h, 1 µM [10]: 77%; remaining at 24 h, 1 µM [11]: 98.7%; remaining at 1 h, 1 µM [12]: 99.2%; remaining at 1 h, 1 µM [13]: 101%; remaining at 1 h, 1 µM [14]: 100%; remaining at 1 h, 1 µM [15]: 100%; inhibition [19]: inactive; Drug degradation [20]: Not Active; Drug degradation [16]: Not Active; Drug degradation [17]: Not Active; Drug degradation [18]: Not Active; Drug uptake (A549 [7]): 0.05 nmol/mg; Drug uptake (A549 [8]): Not Active; Drug metabolism (A549 [21]): Active; Drug metabolism (A549 [22]): Active |
| CCOc1cc2ncc(C#N)c(Nc3ccc(F)c(Cl)c3)c2cc1NC(=O)CCN1CCCCC1 | 2730 | 2.21 | 82 | 92 |  |
| CCOc1cc2ncc(C#N)c(Nc3ccc(F)c(Cl)c3)c2cc1NC(=O)CCN(C)C | 2370 | 0.68 | 67 | 88 |  |
| CCOc1cc2ncnc(Nc3ccc(F)c(Cl)c3)c2cc1NC(=O)CCN1CCCCC1 | 1610 | 0.51 | 92 | 98 | Ratio IC50 (NCI-H1975 [3]): 3 |
| CCOc1cc2ncc(C#N)c(Nc3ccc(OCc4ccccn4)c(Cl)c3)c2cc1NC(=O)CCN1CCCCC1 | 710 | 24.8 | 58 | 71 | inhibition [23]: Dose-dependent effect; IC50 [24]: 150 nM; IC50 [6]: 980 nM; Ratio IC50 (NCI-H1975 [3]): 11 |
| CCOc1cc2ncnc(Nc3ccc(F)c(Cl)c3)c2cc1NC(=O)CCN(C)C | 2210 | 0.27 | 100 | 98 | Ratio IC50 (NCI-H1975 [3]): 3 |
